In one series the target is T1, Vasopressin V1b receptor (Homo sapiens, UniProt P47901).
T1 sequence (P47901 whole entry): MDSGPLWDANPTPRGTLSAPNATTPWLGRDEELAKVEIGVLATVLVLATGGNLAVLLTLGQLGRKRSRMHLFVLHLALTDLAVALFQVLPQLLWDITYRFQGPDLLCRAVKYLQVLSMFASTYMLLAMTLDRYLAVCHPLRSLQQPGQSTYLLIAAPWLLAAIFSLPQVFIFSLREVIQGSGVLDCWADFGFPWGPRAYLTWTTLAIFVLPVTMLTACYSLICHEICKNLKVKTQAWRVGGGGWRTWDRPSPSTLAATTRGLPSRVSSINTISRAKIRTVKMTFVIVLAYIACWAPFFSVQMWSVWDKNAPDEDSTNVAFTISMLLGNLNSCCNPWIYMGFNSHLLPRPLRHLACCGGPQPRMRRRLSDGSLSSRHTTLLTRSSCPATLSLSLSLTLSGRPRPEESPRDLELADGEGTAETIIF
In words: Displacement of [3H]AVP from human vasopressin V1b receptor expressed in CHO cells co-expressing VIP-luciferase by scintillation counting-based whole cell binding assay. The method in brief: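 Whole-cell binding in CHO cells stably expressing human V1b (VIP-luciferase line), grown at 37 °C, 5% CO2 in DMEM/F12 with 10% FBS and 0.4 mg/mL G418. Seeded at 30,000 cells, cultured overnight, washed with PBS. Serially diluted compound with 5 nM [3H]-AVP (final) in PBS, 10 mM MgCl2, 0.1% BSA, 1% DMSO, 30 min at room temperature. Wells washed, dried, scintillation counted.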
A general note: In a radioligand displacement assay an active substance lowers the binding of a labelled ligand.

A short description of series [1]: Apparent permeability of the compound from basolateral to apical side in human Caco2 cell membrane. The format is ADME, cell-based. Conditions: Caco-2. For orientation: Caco-2 cells form a polarised layer with tight junctions and transporters.
Series [2] is described as follows: Intrinsic clearance in human liver microsomes. In general terms: Microsomes from liver hold many membrane-bound enzymes, among them those of drug oxidation.
A short description of series [3]: Apparent permeability of the compound from apical to basolateral side in human Caco2 cell membrane. Conditions: Caco-2.
Series [4] is described as follows: Clearance in Wistar rat at 1 mg/kg, iv. The format is ADME, organism-based. Conditions: in vivo. Further details: dose 1 mg/kg, route intravenous. In a few lines: (§1)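 Male Wistar rats. iv dose 1 mg/kg in 10% (v/v) DMA in water. po dose 5 mg/kg in 5% (v/v) mulgofen in saline. Oral AUC reported as AUCt, iv AUC as AUCinf. Values given as mean ± spread.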
Series [5] can be described thus: AUCt in Wistar rat at 5 mg/kg, po. Details: dose 5 mg/kg, route oral. The note with it: plasma. The format is ADME, organism-based. In a few lines: as §1
The nature of series [6]: Volume of distribution at steady state in Wistar rat at 1 mg/kg, iv. The format is ADME, organism-based. Further details: dose 1 mg/kg, route intravenous. Conditions: in vivo, read-out: Vdss. The method in brief:
as §1

The target of series [7] is T2, Vasopressin V1b receptor (Homo sapiens) (UniProt P47901).
T2 sequence (whole entry): T1 sequence (P47901 whole entry)
In words: Antagonist activity at human vasopressin V1b receptor expressed CHO cells co-expressing VIP-luciferase assessed as reporter gene linked AVP-mediated intracellular calcium mobilization. The class given is functional, cell-based.

The test system of series [8] is Rattus norvegicus. The series can be described thus: Reduction in desmopressin/CRH-induced ACTH release in po dosed rat hyphalamic-pituitary-adrenal hyperactivity model. The format is functional, organism-based. In a few lines: (§2)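 Rats dosed orally with compound or vehicle (5% mulgofen in saline) at T=0. CRH (0.3 µg/kg) or PBS given iv via jugular catheter at T+100 min. dDAVP (0.5 mg/kg) or PBS given iv at T+120 min. 0.5 ml blood taken at T+130 min, kept on ice, centrifuged at 4 °C, plasma stored at -40 °C. ACTH measured by ELISA, drug level by mass spectrometry.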

Series [9] concerns Rattus norvegicus. In words: Reduction in desmopressin-induced ACTH release in rat hyphalamic-pituitary-adrenal hyperactivity model at 10 mg/kg, po. The format is functional, organism-based. Details: dose 10 mg/kg. The method in brief: as §2
The species named for series [10] is Homo sapiens. The series can be described thus: Selectivity ratio for human vasopressin V1b receptor over human vasopressin V2 receptor.
Series [11] is described as follows: Oral bioavailability in Wistar rat at 5 mg/kg, po. The class given is ADME, organism-based. Conditions: in vivo. The method in brief: as §1
The species entered for series [12] is Homo sapiens. The series can be described thus: Selectivity ratio for human vasopressin V1b receptor over human oxytocin receptor.
Series [13] in a line: Elimination half life in Wistar rat at 1 mg/kg, iv. The note with it: in vivo, read-out: beta t1/2 (converted). The class given is ADME, organism-based. Further details: dose 1 mg/kg, route intravenous. In a few lines: as §1
The nature of series [14]: AUC (infinity) in Wistar rat at 1 mg/kg, iv. The format is ADME, organism-based. Details: time infinity, dose 1 mg/kg, route intravenous. Conditions: plasma. The method in brief:
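Male Wistar rats given a single intravenous dose of 1 mg/kg in 10% (v/v) DMA in water. AUC taken to infinity from plasma concentrations. Value reported as mean ± variability.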

For series [15], the species on record is Homo sapiens. The series can be described thus: Selectivity ratio for human vasopressin V1b receptor over human vasopressin V1a receptor.
The nature of series [16]: Inhibition of human Cytochrome P450. The format is ADME.

Active and inactive are the calls of the source. The calls are words filed in the database; no cut-off is given here. A value given as a limit tells only on which side of the number the result lay.

Compound `O=C(Cn1c(-c2ccccc2)nc2ccc(-c3cccc(CN4CCC4)c3)cc2c1=O)NC1CCCC1` came in with an IC50 at Vasopressin V1b receptor of 0.238 µM. Compound `O=C(Cn1c(-c2ccccc2)nc2ccc(-c3cccc(CN4CCOCC4)c3)cc2c1=O)NCC1CC1` returned an IC50 on Vasopressin V1b receptor of 0.079 µM. Still for that read-out and setting: with `NCc1cccc(-c2ccc3nc(-c4ccccc4)n(CC(=O)NCC4CC4)c(=O)c3c2)c1` the figure was 1.2 µM; with `CC(C)NC(=O)Cn1c(-c2ccccc2)nc2ccc(-c3cccc(CN4CCC4)c3)cc2c1=O`, 0.397 µM.

Regarding `COc1cccc(-c2nc3ccc(-c4cc(CN(C)C)ccc4F)cc3c(=O)n2CC(=O)NC(C)C)c1`, in series [1], the Papp B→A came to 23.3 ×10⁻⁶ cm/s. Besides, the IC50 at Vasopressin V1b receptor amounted to 0.007 µM. Besides, in [2], the microsomal CLint stood at 58 µL/min/mg. In [3], the Papp A→B was 12.1 ×10⁻⁶ cm/s.

In the case of `COc1cccc(-c2nc3ccc(-c4cccc(CN5CCC5)c4)cc3c(=O)n2CC(=O)NC(C)C)c1`, the IC50 on Vasopressin V1b receptor was found to be 0.046 µM. `O=C(Cn1c(-c2ccccc2)nc2ccc(-c3ccc(CN4CCCCC4)cc3)cc2c1=O)NCC1CC1` gave an IC50 at Vasopressin V1b receptor of more than 20 µM. Still for that read-out and setting: as for `O=C(Cn1c(-c2ccccc2)nc2ccc(-c3cccc(CN4CCC4)c3)cc2c1=O)NC1CC1`, the figure is 2.55 µM; as for `CCN(CC)Cc1cccc(-c2ccc3nc(-c4ccccc4)n(CC(=O)NCC4CC4)c(=O)c3c2)c1`, 0.54 µM. On the same count and under the same terms, with `O=C(Cn1c(-c2ccccc2)nc2ccc(-c3ccccc3CN3CCOCC3)cc2c1=O)NCC1CC1` the figure was more than 20 µM; with `CC(C)NC(=O)Cn1c(-c2cccc(Cl)c2)nc2ccc(-c3cccc(CN4CCC4)c3)cc2c1=O`, 0.06 µM. The same measure, in the same setting: as for `CC(C)NC(=O)Cn1c(-c2cccc(Cl)c2)nc2ccc(-c3cccc(CN(C)C)c3)cc2c1=O`, the figure is 0.019 µM; as for `COc1cccc(-c2nc3ccc(-c4cc(CN(C)C)ccn4)cc3c(=O)n2CC(=O)NC(C)C)c1`, 0.052 µM.

The compound `O=C(Cn1c(-c2ccccc2)nc2ccc(-c3cccc(CN4CCCC4)c3)cc2c1=O)NCC1CC1` gave an IC50 at Vasopressin V1b receptor of 0.388 µM. Still for that read-out and setting: with `CNCc1cccc(-c2ccc3nc(-c4ccccc4)n(CC(=O)NCC4CC4)c(=O)c3c2)c1` the figure was 0.32 µM. Same read-out and setting: as for `O=C(Cn1c(-c2ccccc2)nc2ccc(-c3ccc(CN4CCOCC4)cc3)cc2c1=O)NCC1CC1`, the figure is more than 20 µM; as for `COc1cccc(-c2nc3ccc(-c4cccc(CN5CCCCC5)c4)cc3c(=O)n2CC(=O)NC(C)C)c1`, 0.002 µM. `COc1cc(-c2nc3ccc(-c4cccc(CN(C)C)c4)cc3c(=O)n2CC(=O)NC(C)C)ccc1F` yielded a clearance in [4] of 40.2 mL/min/kg. The compound further returned an AUC(0-t) in [5] of 930 ng·h/mL. In addition, in series [6], the Vd came to 4.85 L/kg. In series [7], the result was Active. The inhibition entry in the series with Rattus norvegicus [8] is “Dose-dependent effect”. Also, in series [1], the Papp B→A was 9.1 ×10⁻⁶ cm/s. The IC50 at Vasopressin V1b receptor was 0.001 µM; in [16], more than 17 µM. Further, in the series on Rattus norvegicus [9], the inhibition result is “Active”. For the same compound, the fold change (FC) in the series filed under Homo sapiens [10], in the series filed under Homo sapiens [12] and in the series filed under Homo sapiens [15] was more than 10000 each time. The compound further yielded a bioavailability in [11] of 45%. Besides, the microsomal CLint in [2] was less than 12 µL/min/mg. Further, in series [3], the apparent permeability from apical to basolateral (Papp A→B) stood at 6.8 ×10⁻⁶ cm/s. For the same compound, the half-life in series [13] was 1.61 h. Moreover, the AUC(0-inf) in series [14] was 441 ng·h/mL. In turn, `COc1cccc(-c2nc3ccc(-c4cncc(CN(C)C)c4)cc3c(=O)n2CC(=O)NC(C)C)c1` came in with an IC50 at Vasopressin V1b receptor of 0.077 µM. Same read-out and setting: with `CC(C)(C)NC(=O)Cn1c(-c2ccccc2)nc2ccc(-c3cccc(CN4CCC4)c3)cc2c1=O` the figure was 0.187 µM. `COc1cccc(-c2nc3ccc(-c4cccc(CN(C)C)c4)cc3c(=O)n2CC(=O)NC(C)C)c1` had an IC50 at Vasopressin V1b receptor of 0.009 µM. Also, the microsomal CLint in series [2] turned out to be 45 µL/min/mg. On Vasopressin V1b receptor, `COc1cccc(-c2nc3ccc(-c4ccc(CN(C)C)s4)cc3c(=O)n2CC(=O)NC(C)C)c1` returned a half-inhibitory concentration (IC50) of 0.5 µM. `COc1cccc(-c2nc3ccc(-c4cccc(CN(C)C)n4)cc3c(=O)n2CC(=O)NC(C)C)c1`: the IC50 on Vasopressin V1b receptor amounted to 0.037 µM. This IC50 lies about 14-fold lower than the previous one. Still for that read-out and setting: as for `COc1ccccc1-c1nc2ccc(-c3cccc(CN4CCC4)c3)cc2c(=O)n1CC(=O)NC(C)C`, the figure is 0.61 µM. For the compound `CCCNC(=O)Cn1c(-c2ccccc2)nc2ccc(-c3cccc(CN4CCC4)c3)cc2c1=O`, the IC50 at Vasopressin V1b receptor came to 2.35 µM.

At Vasopressin V1b receptor, `CC(C)NC(=O)Cn1c(-c2cccc(Cl)c2)nc2ccc(-c3cccc(CN4CCCCC4)c3)cc2c1=O` had an IC50 of 0.009 µM. On the same count and under the same terms, as for `COc1cccc(-c2nc3ccc(-c4ccc(CN(C)C)o4)cc3c(=O)n2CC(=O)NC(C)C)c1`, the figure is 0.7 µM; as for `O=C(Cn1c(-c2ccccc2)nc2ccc(-c3cccc(CN4CCCCC4)c3)cc2c1=O)NCC1CC1`, 0.06 µM. The same measure, in the same setting: with `COCCNCc1cccc(-c2ccc3nc(-c4ccccc4)n(CC(=O)NCC4CC4)c(=O)c3c2)c1` the figure was 0.642 µM; with `CC(C)CNC(=O)Cn1c(-c2ccccc2)nc2ccc(-c3cccc(CN4CCC4)c3)cc2c1=O`, 1.04 µM.

`O=C(Cn1c(-c2ccccc2)nc2ccc(-c3ccccc3CN3CCCCC3)cc2c1=O)NCC1CC1` yielded a half-inhibitory concentration (IC50) at Vasopressin V1b receptor of more than 20 µM. On the same count and under the same terms, as for `O=C(Cn1c(-c2ccccc2)nc2ccc(-c3cccc(CN4CCC4)c3)cc2c1=O)NCC1CC1`, the figure is 0.275 µM. Same read-out and setting: with `CN(C)Cc1cccc(-c2ccc3nc(-c4ccccc4)n(CC(=O)NCC4CC4)c(=O)c3c2)c1` the figure was 0.314 µM.

One may read the IC50 as the concentration that inhibits the measured activity by half. As usually defined, the Papp B→A is how fast a substance crosses the layer from the basolateral side. The microsomal CLint is a measure of how fast metabolising enzymes remove a compound, apart from limits set by blood flow. A high value points to faster metabolism. The Papp A→B is the apparent permeability from the apical to the basolateral side of a cell layer. In general, clearance refers to the volume of plasma or blood freed of the substance per unit of time. A higher clearance goes with efficient removal. For orientation: AUC(0-t) means the area under the concentration-time curve up to a stated or last time point. A lower AUC(0-t) goes with low exposure. As usually defined, the bioavailability is the share of a dose that reaches the circulation, judged against a reference dose that is usually intravenous. For orientation: AUC(0-inf) means the area under the concentration-time curve extrapolated to infinity. Read a high AUC(0-inf) as high exposure.

Source of the values: ChEMBL document CHEMBL1777690, “Synthesis and SAR studies of novel 2-(6-aminomethylaryl-2-aryl-4-oxo-quinazolin-3(4H)-yl)acetamide vasopressin V1b receptor antagonists” (Bioorg Med Chem Lett, 2011).
